Source: PubChem (Broad Institute)
Most compounds without a hit are left out; they make up all but 2.9% or so of the library.
PglD inh – PglD (C. jejuni) enzyme inhibition | purified PglD enzyme, DTNB colorimetric CoA detection | inhibition, % at 12.5 µM | hit rate 0.098% among 360,000; in the data active = inhibition above about 16%, passing the limit was not always enough; inconclusive = no clear call, values can overlap the other calls
FGF22 binding – FGF22 (human) thermal shift binding. recombinant FGF22 thermal shift, SYPRO orange fluorescence; percent of sucrose octasulfate shift, DMSO zero. hit rate 1.5% among 340,000. AID 651658. activity (Tm shift, normalised), % at 9.99 µM;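 active = mean Tm shift, scaled 0 neutral to 100 positive control, at about 1.3% or above, every replicate too, limit read from the data; inconclusive = no clear call, values can overlap the other calls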
Target sequence (Q9HCT0 whole entry, looked up): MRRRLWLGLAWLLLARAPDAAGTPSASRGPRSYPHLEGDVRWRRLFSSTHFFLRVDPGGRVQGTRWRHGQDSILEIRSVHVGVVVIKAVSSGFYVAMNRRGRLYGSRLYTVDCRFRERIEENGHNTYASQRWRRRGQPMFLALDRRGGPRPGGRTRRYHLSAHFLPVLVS
Vif inh – HIV Vif inhibition; hit rate 0.35% among 340,000; inhibition, % at 7.49 µM; HEK293T cells, Vif self-association by quenched fluorescence, imaging, 24 h; in the data active = inhibition above about 50%, passing the limit was not always enough; inconclusive = no clear call, values can overlap the other calls; inactive = below about 31%
PGC1a acetyl inh – lowers PGC1a acetylation signal in U2OS cells; hit rate 0.17% among 350,000; AID 651687; AlphaScreen anti-acetyl-lysine; with virally co-expressed GCN5 acetyltransferase; inhibition, % at 15.6 µM;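 active = every replicate shows inhibition of at least 40%; inconclusive = mean inhibition at least 40% but some replicate below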;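 note: 0% = neutral control wells and 100% = positive control wells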
Cneo AK release – Cryptococcus neoformans lysis via adenylate kinase release; C. neoformans lysis, adenylate kinase release luminescence, 4 h; normalised: neutral wells 0, clomiphene wells 100; lysis activity, % at 15 µM; hit rate 0.2% among 360,000;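 active = mean lysis activity across replicates of at least 80%, whatever share of replicates individually reach that level; inactive = mean lysis activity below 80%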
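Assay system: log-phase C. neoformans yeast / Quantity: yeast cell density of 5 × 10^6 cells/mL / Medium: fresh YPD growth medium / Compound: single dose / Timing: static 4 h at 37 °C with compound, 1 h detection / Measured by: adenylate kinase release luminescence / Read-out: lysis from increased AK signal / Benchmarks: Clomiphene as positive lysis control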
rRNA inh HTS – selective bacterial rRNA inhibition in E. coli; AID 720706; E. coli WT GFP vs humanized-ribosome RFP mutants, fluorescence, 24 h; active compounds read low; DMSO median 0, no signal -100; hit rate 1.6% among 350,000; GFP signal change (wild-type ribosome), % (no concentration beside the values);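 active = significant combined selectivity score with lowered wild-type GFP, culture density cut under 30%, mutant RFP and density less affected; inactive = any of these conditions unmet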
Numbers without * were called inactive; ? = inconclusive; nt = not tested or not shown; + = active, no number.

SMILES | PglD inh | FGF22 binding | Vif inh | PGC1a acetyl inh | Cneo AK release | rRNA inh HTS
CCc1c(C)nc(SCC(=O)N2CCN(c3ccccc3)CC2)[nH]c1=O | -7 | 44* | -5 | -4 | 6 | 8
CCCNC(=O)N1CC2(CN(C(=O)COC)C2)c2c(n(C)c3cc(OC)ccc23)[C@H]1CO | nt | 0 | nt | 2 | nt | -2
O=C(O)CCCn1cc(NC(=O)COc2ccc([N+](=O)[O-])cc2)cn1 | nt | 43* | 3 | nt | nt | 18
COC(=O)[C@]12CCCCC=C1N(Cc1ccccc1)C(=O)[C@H](CC(=O)NCc1ccc(OC)c(OC)c1)C2 | nt | 0 | nt | nt | nt | -20*
COc1ccc2c3c([nH]c2c1)[C@H](CO)N(Cc1cc(F)ccc1F)CC31CCN(C)CC1 | nt | nt | nt | nt | nt | 0
COC(=O)C1C2CCCCC1C(=O)O2 (stereo not given) | nt | 0 | -1 | nt | nt | 15
CN(C)/C=N/c1nc2nccc(-c3ccc(Cl)cc3)n2n1 | nt | 0 | 11 | -1 | nt | 12
Cc1nn(Cc2ccc(C(=O)NN)cc2)c(C)c1Cl | nt | 0 | -2 | 2 | nt | -11
CC(=O)Nc1cccc2c1O[C@H](CN(C)C(=O)NC(C)C)[C@H](C)CN(C)C2=O | nt | nt | nt | nt | nt | 3
O=C1c2[nH]nc(-c3ccccc3)c2C(c2ccccc2)N1c1ccccc1 (stereo not given) | nt | 43* | nt | nt | nt | 4
COc1cccc(C2(O)CC(C(F)(F)F)=NN2C(=O)c2ccccn2)c1 (stereo not given) | nt | 43* | 0 | -2 | nt | -15
Cc1ccc(C2c3c(-c4ccccc4)n[nH]c3C(=O)N2c2ccccc2)cc1 (stereo not given) | nt | 0 | nt | nt | nt | -23
N#Cc1ccccc1COC(=O)c1cccc(S(=O)(=O)N2CCCC2)c1 | -2 | 0 | -1 | -12 | -1 | -29*
COc1cc(NC(=S)N2CCCC(CO)C2)c(OC)cc1Cl (stereo not given) | nt | 44* | 10 | nt | nt | 13
CCc1nnc(NC(=O)CS(=O)(=O)Cc2ccccc2)s1 | nt | 1.5* | -11 | -13 | nt | 4
C[C@@H]1CN([C@@H](C)CO)C(=O)c2ccccc2-c2ccccc2CO[C@@H]1CN(C)S(=O)(=O)c1cn(C)cn1 | nt | nt | nt | nt | nt | -1
O=C(CCl)Nc1cn(-c2ccccc2)nc1-c1ccccc1 | -5 | 43* | 0 | 16 | -2 | -27*
O=C(C1CC1)N1CC2(C1)[C@@H](c1ccccc1)[C@@H](CO)N2Cc1ccc(Cl)cc1 | nt | 0 | nt | -13 | nt | -14
CCOC(=O)N1CCC(N(CCOC)C(=O)Nc2ccc(Cl)cc2)CC1 | -3 | 0 | nt | 5 | 0 | -16*
O=C(CN1CCCCCCC1)Nc1ccc(Cl)cc1Cl | nt | 0 | -1 | nt | nt | -53
O=C(Nc1cccc(F)c1)c1ccc(-c2ccccc2C(F)(F)F)o1 | nt | 0 | nt | nt | nt | -12
COc1ccc(CNC(=O)c2cccs2)cc1 | -8 | nt | -1 | 2 | 2 | nt
COc1ccccc1OCCNC(=O)c1ccc(S(=O)(=O)N(C)C)cc1 | 1 | 0 | nt | 5 | 0 | -18*
Cc1ccc(S(=O)(=O)N2CCN(C(=O)c3cccs3)CC2)c(C)c1 | nt | nt | -3 | -3 | nt | -12
COCCNC(=O)C[C@@H]1CC[C@H]2[C@H](COc3ccc(NC(C)=O)cc3C(=O)N2C)O1 | 0 | 0 | nt | -4 | 2 | 3
SMILES | PglD inh | FGF22 binding | Vif inh | PGC1a acetyl inh | Cneo AK release | rRNA inh HTS
Cc1noc(C)c1NC(=O)Nc1cccc2c1O[C@@H](CN(C)CC1CC1)[C@H](C)CN([C@H](C)CO)C2=O | -2 | 0 | nt | 3 | -2 | 1
Cc1ccc(Cl)cc1N1CCN(Cc2cc(=O)n3ccsc3n2)CC1 | nt | 0 | -9 | 1 | nt | -29*
O=C(N/N=C/c1ccc[nH]1)c1ccccc1OCc1ccccc1Cl | nt | 43* | -7 | -17 | nt | -34
COc1ccc(C(CCN2CCN(c3ccccc3)CC2)c2c(O)cc(OC)cc2OC)cc1 (stereo not given) | 1 | nt | -3 | nt | 8 | nt
COc1cc(NC(=O)C/C(C)=N/NC(=O)Cc2ccc(Cl)cc2)c(OC)cc1Cl | 5 | nt | 73* | nt | -3 | nt
C[C@H](NC(=O)C[C@@H]1C[C@@H]2c3cc(NS(C)(=O)=O)ccc3O[C@@H]2[C@H](CO)O1)c1ccccc1 | 0 | 0 | nt | -5 | 4 | 2
CCOC(=O)C1(Cc2cccc(OC)c2)CCN(Cc2ccccc2)CC1 | 2 | nt | 22 | 2 | 2 | -9
N#Cc1c(C(F)(F)F)cc(-c2ccco2)nc1SCc1ccncc1 | -7 | nt | + | 6 | -1 | nt
C[C@@H]1CN([C@H](C)CO)C(=O)c2cc(NS(=O)(=O)c3ccc(Cl)cc3)ccc2O[C@H]1CN(C)S(=O)(=O)c1ccc(F)cc1 | 1 | 0 | nt | -4 | 101* | -4
Cc1cccc(NC(=O)NNC(=O)c2cc3ccccc3cc2O)c1C | nt | 0 | 15 | 4 | nt | 7
Cc1cc(C)c(C)c(S(=O)(=O)NC(C(=O)O)C(C)C)c1C (stereo not given) | -5 | 43* | 7 | -7 | 4 | 4
C/C(=N\NC(=O)c1cccc(N/N=C(\C)c2cc(O)ccc2O)c1)c1cc(O)ccc1O | nt | 43* | -28 | 9 | nt | -3
O=c1c(Cc2ccccc2)c(O)c2cccc3c4c(n1c23)CCCC4 | -4 | 0 | -2 | nt | 1 | -19*
CNS(=O)(=O)c1cccc(C(=O)Nc2cccnc2)c1 | -3 | nt | 51* | -7 | 0 | nt
COc1ccc(CN(C)C[C@H]2Oc3ccc(NC(=O)NC(C)C)cc3C(=O)N([C@H](C)CO)C[C@@H]2C)cc1 | 3 | 1 | nt | -2 | 2 | 1
COc1cc(CNCCN2CCOCC2)ccc1OCc1ccc(Cl)cc1Cl | 1 | nt | 18 | 101* | 1 | nt
O=C(O)CNS(=O)(=O)/C=C/c1ccccc1 | nt | 1 | -4 | 2 | nt | 4
CO[C@H]1CN(C)C(=O)c2ccc(NC(C)=O)cc2OC[C@H](C)N(C(=O)C2CCOCC2)C[C@H]1C | 2 | 0 | nt | 3 | -1 | 0
COc1cccc(S(=O)(=O)Nc2ccc3c(c2)[C@H]2C[C@@H](CC(=O)NC4CCCCC4)O[C@@H](CO)[C@H]2O3)c1 | 4 | 0 | nt | -12 | 101* | -7
S=C(c1ccc(-c2ccc(Br)cc2)o1)N1CCCCC1 | -3 | 0 | -1 | nt | -1 | -20
